Measurements published in article PMC9335275 (Proceedings of the National Academy of Sciences of the …, 2022).
Where two headings read alike, the source gives them in different places.

Experiments:
mice = conditions: 70 nmol/kg; cited from earlier work
[1] = Body weight of treated mice; assay type: in vivo, mouse; conditions: 3-wk-old FVB/nJ male mice, various regimens
How it was run: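 Wild-type male FVB/nJ mice, 3 wk old, about 15 g. Groups received one of: vehicle, daily SC 70 nmol/kg peptide, or microsphere-conjugated peptide. Conjugate dosing was weekly, biweekly or a single dose, either as constant nmol per mouse or as µmol/kg by body weight. Body weights of treated and untreated animals were followed over the study.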

[2] = test system: 3-wk-old FVB/nJ male mice; experiment: Growth; assay type: in vivo, mouse; conditions: QD 70 nmol/kg SC, 5 wk, n = 6
How it was run: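 Wild-type male FVB/nJ mice, 3 wk old, groups of 6, were given SC injections once daily of 70 nmol/kg peptide or vehicle for 5 wk. Total body length was nasoanal plus tail length, measured in anesthetized mice positioned with head extended, nose on a horizontal guideline and tail straight. Length change over the period was compared with the vehicle group.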

[3] = literature value; cited from earlier work
[4] = mice, QD 70-nmol/kg dose; cited from earlier work
[5] = biological target: T1, NPR-B receptor on NIH3T3 cells (Mus musculus, UniProt Q6VVW5); conditions: read-out: EC50, reported; literature values; cited from earlier work
T1 sequence (Q6VVW5 23-1047 limits assumed): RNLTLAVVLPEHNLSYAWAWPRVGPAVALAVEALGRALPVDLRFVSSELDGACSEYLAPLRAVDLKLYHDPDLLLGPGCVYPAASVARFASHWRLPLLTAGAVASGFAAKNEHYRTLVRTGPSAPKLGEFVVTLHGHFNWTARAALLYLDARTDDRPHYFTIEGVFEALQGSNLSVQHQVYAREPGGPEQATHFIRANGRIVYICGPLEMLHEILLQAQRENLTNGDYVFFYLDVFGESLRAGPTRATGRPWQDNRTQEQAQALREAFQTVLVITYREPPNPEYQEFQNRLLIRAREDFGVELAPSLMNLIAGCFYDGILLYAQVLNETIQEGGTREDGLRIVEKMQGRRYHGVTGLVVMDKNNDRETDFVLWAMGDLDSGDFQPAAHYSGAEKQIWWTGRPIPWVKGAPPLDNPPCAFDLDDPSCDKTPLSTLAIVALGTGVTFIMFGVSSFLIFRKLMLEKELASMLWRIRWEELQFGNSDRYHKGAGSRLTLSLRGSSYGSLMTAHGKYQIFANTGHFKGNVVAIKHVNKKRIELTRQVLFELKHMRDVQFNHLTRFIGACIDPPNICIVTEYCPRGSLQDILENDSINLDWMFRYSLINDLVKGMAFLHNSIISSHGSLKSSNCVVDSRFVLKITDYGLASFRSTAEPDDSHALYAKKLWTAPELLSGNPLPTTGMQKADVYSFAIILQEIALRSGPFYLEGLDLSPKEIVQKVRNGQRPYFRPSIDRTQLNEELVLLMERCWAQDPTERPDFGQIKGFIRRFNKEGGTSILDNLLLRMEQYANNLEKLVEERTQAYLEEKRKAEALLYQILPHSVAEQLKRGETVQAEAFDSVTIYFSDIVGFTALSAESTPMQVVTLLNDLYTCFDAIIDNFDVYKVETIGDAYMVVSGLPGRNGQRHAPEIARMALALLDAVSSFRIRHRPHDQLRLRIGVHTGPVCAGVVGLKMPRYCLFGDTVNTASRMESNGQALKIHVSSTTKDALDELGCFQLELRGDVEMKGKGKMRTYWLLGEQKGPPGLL

monkeys = conditions: 12 nmol/kg; cited from earlier work
[6] = In vitro degradation at pH 7.4, 37 °C, HPLC analysis; assay type: physicochemical
children with ACH = conditions: once daily 15 μg/kg SC; cited from earlier work
[7] = monkeys, 12 nmol/kg; cited from earlier work
[8] = biological target: T1, NPR-B receptor on NIH3T3 cells; experiment: 3T3 cell NPR-B guanylate cyclase assay; assay type: cell-based

degradation t1/2 ([6]; 100 µM, 10 mM sodium phosphate, 0.13 M NaCl, pH 7.4, 37 °C, HPLC): ~170 h
t1/2 for degradation ([6]; physiological pH and temperature): ≤ 1 wk
EC50 [8]: 11 nM
Structure (SMILES): CC[C@H](C)[C@@H]1NC(=O)[C@H](CCCNC(=N)N)NC(=O)[C@H](CC(=O)O)NC(=O)[C@H](CC(C)C)NC(=O)[C@H](CCCCN)NC(=O)[C@H](CC(C)C)NC(=O)CNC(=O)[C@H](Cc2ccccc2)NC(=O)[C@@H](NC(=O)CNC(=O)[C@H](CCCCN)NC(=O)[C@H](CO)NC(=O)[C@H](CC(C)C)NC(=O)CNC(=O)[C@H](CCCCN)NC(=O)[C@H](CCCCN)NC(=O)[C@H](CC(N)=O)NC(=O)[C@H](C)NC(=O)CNC(=O)[C@H](CCCCN)NC(=O)[C@H](Cc2ccc(O)cc2)NC(=O)[C@H](CCCCN)NC(=O)[C@H](CCCNC(=N)N)NC(=O)[C@H](C)NC(=O)[C@H](CC(N)=O)NC(=O)[C@@H]2CCCN2C(=O)[C@H](Cc2c[nH]cn2)NC(=O)[C@H](CCC(=O)O)NC(=O)[C@H](CCC(N)=O)NC(=O)CNC(=O)[C@@H]2CCCN2)CSSC[C@@H](C(=O)O)NC(=O)CNC(=O)[C@H](CC(C)C)NC(=O)CNC(=O)[C@H](CO)NC(=O)[C@H](CCSC)NC(=O)[C@H](CO)NC(=O)CNC1=O [vosoritide]
blood pressure and heart rate (mice): acute decreases in blood pressure and increases in heart rate within acceptable limits
body weights of treated versus untreated mice [1]: no difference
growth (TBL) exceeding that of the vehicle control group at study end [2]: 100%
Cmax [3]: ~5 nM
Cmax [4]: 200 nM
EC50 [5]: 4.9 nM
systemic BP or HR (monkeys): no changes in systemic BP or HR
annualized growth velocity (children with ACH): sustained increase in the annualized growth velocity
side effect profile (children with ACH): mild side effect profile
Cmax [7]: ~10 nM
